Laboratory results published in ChEMBL document CHEMBL2029224, “Prenylation at the indole ring leads to a significant increase of cytotoxicity of tryptophan-containing cyclic dipeptides” (Bioorg Med Chem Lett, 2012).
Values after ≈ are worked out from the molar mass of the structure shown.

Experiments:
Format in all cases: functional, cell-based
A2780 [1] = assay: Cytotoxicity against human cisplatin resistant A2780 cells after 72 hrs by MTT assay; conditions: A2780, 72 h
Method in brief: (§1)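 Cells kept in RPMI 1640 with 10% FCS and penicillin/streptomycin at 37 °C, 5% CO2, grown to 80% confluency. Seeded at 30,000 cells/well (K562) or 8,000 cells/well (A2780 sens and cisplatin-resistant CisR). After 24 h, exposed to increasing concentrations for 72 h. MTT added, formazan dissolved in DMSO, absorbance read at 544/690 nm. Viability relative to untreated cells (100%), triplicates, IC50.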

K562 = assay: Cytotoxicity against human K562 cells after 72 hrs by MTT assay; conditions: K562, 72 h; method in brief: as §1
A2780 [2] = assay: Cytotoxicity against human cisplatin sensitive A2780 cells after 72 hrs by MTT assay; conditions: A2780, 72 h; method in brief: as §1
[3] = Cytotoxicity against mouse tsFT210 cells

`O=C1N[C@@H](Cc2c[nH]c3ccccc23)C(=O)N[C@H]1Cc1c[nH]cn1` showed an IC50 (A2780 [1]) of over 100 µM, an IC50 (K562) of over 100 µM and an IC50 (A2780 [2]) of over 100 µM.
`C[C@H]1NC(=O)[C@H](Cc2c[nH]c3ccccc23)NC1=O` gave an IC50 (A2780 [1]) of over 100 µM, an IC50 (K562) of over 100 µM and an IC50 (A2780 [2]) of over 100 µM.
`CC(C)=CCc1[nH]c2ccccc2c1C[C@@H]1NC(=O)[C@H](Cc2ccccc2)NC1=O` gave an IC50 (A2780 [1]) of 81.6 µM, an IC50 (K562) of 70.4 µM and an IC50 (A2780 [2]) of 87 µM.
Compound `CC(C)=CCc1[nH]c2ccccc2c1C[C@@H]1NC(=O)[C@H](Cc2c[nH]c3ccccc23)NC1=O` has an IC50 (A2780 [1]) of 80.8 µM, an IC50 (K562) of 29.8 µM and an IC50 (A2780 [2]) of 89.7 µM.
Work on `O=C1N[C@@H](Cc2c[nH]c3ccccc23)C(=O)N[C@H]1Cc1c[nH]c2ccccc12` yielded an IC50 (A2780 [1]) of over 100 µM, an IC50 (K562) of over 100 µM and an IC50 (A2780 [2]) of over 100 µM.
`CC(C)=CCc1[nH]c2ccccc2c1C[C@@H]1NC(=O)[C@H](Cc2ccc(O)cc2)NC1=O` showed an IC50 (A2780 [1]) of 83.3 µM, an IC50 (K562) of 31.6 µM and an IC50 (A2780 [2]) of 89.8 µM.
With `CC(C)=CCc1[nH]c2ccccc2c1C[C@H]1NC(=O)[C@H]2CCCN2C1=O` the IC50 (A2780 [1]) was 85.6 µM, the IC50 (K562) was 30.9 µM and the IC50 (A2780 [2]) was 93.1 µM.
For `CC(C)=CCc1[nH]c2ccccc2c1C[C@@H]1NC(=O)CNC1=O`, the IC50 (A2780 [1]) was 85.2 µM, the IC50 (K562) was 16.7 µM and the IC50 (A2780 [2]) was 82.4 µM.
`CC(C)C[C@@H]1NC(=O)[C@H](Cc2c[nH]c3ccccc23)NC1=O` gave an IC50 (A2780 [1]) of over 100 µM, an IC50 (K562) of over 100 µM and an IC50 (A2780 [2]) of over 100 µM.
In the case of `O=C1N[C@H](Cc2c[nH]c3ccccc23)C(=O)N2CCC[C@@H]12`, the IC50 (A2780 [1]) is reported as over 100 µM, the IC50 (K562) is reported as over 100 µM and the IC50 (A2780 [2]) is reported as over 100 µM.
For `O=C1N[C@@H](Cc2c[nH]c3ccccc23)C(=O)N[C@H]1Cc1ccccc1`, the IC50 (A2780 [1]) was over 100 µM, the IC50 (K562) was over 100 µM and the IC50 (A2780 [2]) was over 100 µM.
In the case of `CC(C)=CCc1[nH]c2ccccc2c1C[C@@H]1NC(=O)[C@@H]2CCCN2C1=O` [TRYPROSTATIN B], the MIC [3] is reported as 4.4 µM (≈ 1.55 µg/mL), the IC50 ([3]; tsFT210) is reported as 18.8 µM and the IC50 (A2780 [1]) is reported as 85.9 µM. The IC50 (K562) was 21.1 µM and the IC50 (A2780 [2]) was 82.8 µM.
For `C[C@@H]1NC(=O)[C@@H](Cc2c[nH]c3ccccc23)NC1=O`, the IC50 (A2780 [1]) was over 100 µM, the IC50 (K562) was over 100 µM and the IC50 (A2780 [2]) was over 100 µM.
In the case of `CC(C)=CCc1[nH]c2ccccc2c1C[C@H]1NC(=O)[C@@H](C)NC1=O`, the IC50 (A2780 [1]) is reported as 81.1 µM, the IC50 (K562) is reported as 34.7 µM and the IC50 (A2780 [2]) is reported as 85 µM.
Compound `CC(C)=CCc1[nH]c2ccccc2c1C[C@@H]1NC(=O)[C@H]2CCCN2C1=O` has an IC50 (A2780 [1]) of 92 µM, an IC50 (K562) of 34.7 µM and an IC50 (A2780 [2]) of 106 µM.
Compound `C[C@@H]1NC(=O)[C@H](Cc2c[nH]c3ccccc23)NC1=O` has an IC50 (A2780 [1]) of over 100 µM, an IC50 (K562) of over 100 µM and an IC50 (A2780 [2]) of over 100 µM.
With `O=C1N[C@@H](Cc2c[nH]c3ccccc23)C(=O)N[C@H]1Cc1ccc(O)cc1` the IC50 (A2780 [1]) was over 100 µM, the IC50 (K562) was over 100 µM and the IC50 (A2780 [2]) was over 100 µM.
`O=C1CNC(=O)[C@H](Cc2c[nH]c3ccccc23)N1` gave an IC50 (A2780 [1]) of over 100 µM, an IC50 (K562) of over 100 µM and an IC50 (A2780 [2]) of over 100 µM.
`CC(C)=CCc1[nH]c2ccccc2c1C[C@@H]1NC(=O)[C@H](C)NC1=O` showed an IC50 (A2780 [1]) of 82.2 µM, an IC50 (K562) of 35.2 µM and an IC50 (A2780 [2]) of 89.8 µM.
`CC(C)=CCc1[nH]c2ccccc2c1C[C@@H]1NC(=O)[C@H](Cc2c[nH]cn2)NC1=O` showed an IC50 (A2780 [1]) of 91.7 µM, an IC50 (K562) of 32.2 µM and an IC50 (A2780 [2]) of 91.8 µM.
`CC(C)=CCc1[nH]c2ccccc2c1C[C@@H]1NC(=O)[C@@H](C)NC1=O` showed an IC50 (A2780 [1]) of 77 µM, an IC50 (K562) of 34.5 µM and an IC50 (A2780 [2]) of 77.2 µM.
Work on `CC(C)=CCc1[nH]c2ccccc2c1C[C@H]1NC(=O)[C@H](C)NC1=O` yielded an IC50 (A2780 [1]) of 84.3 µM, an IC50 (K562) of 35.3 µM and an IC50 (A2780 [2]) of 86.2 µM.
`CC(C)=CCc1[nH]c2ccccc2c1C[C@H]1NC(=O)[C@@H]2CCCN2C1=O` gave an IC50 (A2780 [1]) of 87.8 µM, an IC50 (K562) of 40.4 µM and an IC50 (A2780 [2]) of 100 µM.
For `O=C1N[C@@H](Cc2c[nH]c3ccccc23)C(=O)N2CCC[C@H]12`, the IC50 (A2780 [1]) was over 100 µM, the IC50 (K562) was over 100 µM and the IC50 (A2780 [2]) was over 100 µM.
`CC(C)=CCc1[nH]c2ccccc2c1C[C@@H]1NC(=O)[C@H](CC(C)C)NC1=O` showed an IC50 (A2780 [1]) of 75 µM, an IC50 (K562) of 30.1 µM and an IC50 (A2780 [2]) of 92.6 µM.
For `C[C@H]1NC(=O)[C@@H](Cc2c[nH]c3ccccc23)NC1=O`, the IC50 (A2780 [1]) was over 100 µM, the IC50 (K562) was over 100 µM and the IC50 (A2780 [2]) was over 100 µM.
`O=C1N[C@@H](Cc2c[nH]c3ccccc23)C(=O)N2CCC[C@@H]12` [BREVIANAMIDE F] gave an IC50 (A2780 [1]) of over 100 µM, an IC50 (K562) of over 100 µM and an IC50 (A2780 [2]) of over 100 µM.
In the case of `O=C1N[C@H](Cc2c[nH]c3ccccc23)C(=O)N2CCC[C@H]12`, the IC50 (A2780 [1]) is reported as over 100 µM, the IC50 (K562) is reported as over 100 µM and the IC50 (A2780 [2]) is reported as over 100 µM.
